Source: ChEMBL document CHEMBL1131244, “New alkenyldiarylmethanes with enhanced potencies as anti-HIV agents which act as non-nucleoside reverse transcriptase inhibitors” (J Med Chem, 1998)
One block for each compound: values may come before it.

What was measured:
CCRF-CEM [1] = experiment: The compound is evaluated for the cytotoxic concentration for the mock-infected CEM cells; type: functional; conditions: Homo sapiens
Outline: (§1)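 XTT cytoprotection assay in CEM-SS cells infected with HIV-1 RF, with uninfected cultures for cytotoxicity, in presence of fetal calf serum. Data as percent of uninfected drug-free control. EC50 is 50% protection from cytopathicity; CC50 is 50% cell death in uninfected cells; TI = CC50/EC50. Triplicates on each of two sister plates, plate EC50s averaged. Confirmed by supernatant RT and p24.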

CEM-SS [2] = experiment: Inhibitory concentration for cytopathicity of HIV-1 RF in CEM-SS cells; NA means there was no observed inhibition of HIV-1 cytopathicity up to the cytotoxic concentration in uninfected cells.; type: functional, cell-based; outline: as §1
CCRF-CEM [3] = experiment: The compound is evaluated for the activity against 129/cost (costatolide resistant), V108I mutation in reverse transcriptase in CEM-CC cells.; type: functional, cell-based; conditions: Homo sapiens, in the assay text read “K103N” for “V108I”
Outline: (§2)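 Cytoprotection assay in CEM-CC cells against NNRTI-resistant HIV-1 isolates obtained by in vitro selection or site-directed mutagenesis, using a higher MOI than the original screening assays. EC50 determined; fold resistance relative to wild-type HIV-1 IIIB.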

CCRF-CEM [4] = experiment: The compound is evaluated for the activity against 3TC, M184I mutation in reverse transcriptase in CEM-CC cells.; type: functional, cell-based; conditions: Homo sapiens
CCRF-CEM [5] = experiment: The compound is evaluated for the activity against DPS ( Diphenyl sulfone resistant), Y181C mutation in reverse transcriptase in CEM-CC cells.; type: functional, cell-based; conditions: Homo sapiens; outline: as §2
CEM-SS [6] = experiment: The compound is evaluated for the activity against HIV-1 NL4-3, 4XAZT (AZT resistant) mutation in reverse transcriptase in CEM-SS cells.; type: functional, cell-based; conditions: Homo sapiens
Outline: (§3)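 NL4-3-background virus carrying RT mutations, from site-directed mutagenesis or in vitro NNRTI selection, tested in CEM-SS cells. A higher MOI was used than in the primary screening assays. The result is given as EC50 against each mutant or wild-type virus.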

CEM-SS [7] = experiment: The compound is evaluated for the activity against HIV-1 NL4-3, 4XAZT/L100I (AZT resistant) mutation in reverse transcriptase in CEM-SS cells.
CEM-SS [8] = experiment: The compound is evaluated for the activity against HIV-1 NL4-3, 4XAZT/Y181C (AZT resistant) mutation in reverse transcriptase in CEM-SS cells.
CEM-SS [9] = experiment: The compound is evaluated for the activity against HIV-1 NL4-3, A98G mutation in reverse transcriptase in CEM-SS cells.
CEM-SS [10] = experiment: The compound is evaluated for the activity against HIV-1 NL4-3, K101E mutation in reverse transcriptase in CEM-SS cells.
CEM-SS [11] = experiment: The compound is evaluated for the activity against HIV-1 NL4-3, K103N mutation in reverse transcriptase in CEM-SS cells.
CEM-SS [12] = experiment: The compound is evaluated for the activity against HIV-1 NL4-3, L100I mutation in reverse transcriptase in CEM-SS cells.
CEM-SS [13] = experiment: The compound is evaluated for the activity against HIV-1 NL4-3, L74V mutation in reverse transcriptase in CEM-SS cells.
CEM-SS [14] = experiment: The compound is evaluated for the activity against HIV-1 NL4-3, V106A mutation in reverse transcriptase in CEM-SS cells.
CEM-SS [15] = experiment: The compound is evaluated for the activity against HIV-1 NL4-3, V108I mutation in reverse transcriptase in CEM-SS cells.
CEM-SS [16] = experiment: The compound is evaluated for the activity against HIV-1 NL4-3, V179D mutation in reverse transcriptase in CEM-SS cells.
CEM-SS [17] = experiment: The compound is evaluated for the activity against HIV-1 NL4-3, Y188C mutation in reverse transcriptase in CEM-SS cells.
CEM-SS [18] = experiment: The compound is evaluated for the activity against HIV-1 NL4-3, wild - type mutation in reverse transcriptase in CEM-SS cells.; type: functional, cell-based; conditions: Homo sapiens; outline: as §3
CEM-SS [19] = experiment: The compound is evaluated for the inhibitory activity against HIV-1 IIIB, wild-type laboratory adapted strain in CEM-SS.; type: functional, cell-based; conditions: Homo sapiens
Outline: (§4)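 XTT cytoprotection assay in CEM-SS cells infected with HIV-1. EC50 is the concentration giving 50% protection from viral cytopathicity, relative to the uninfected drug-free control. Triplicates were averaged on each of two sister plates, and the two plate EC50s were averaged. Results were confirmed by supernatant RT and p24 levels.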

CEM-SS [20] = experiment: The compound is evaluated for the inhibitory activity against HIV-1 RF, wild-type laboratory adapted strain in CEM-SS.; type: functional, cell-based; conditions: Homo sapiens; outline: as §4
CCRF-CEM [21] = experiment: The compound is evaluated for the activity against HEPT ((Hydroxyethoxy) methyl (phenylthio)thymine resistant), P236L mutation in reverse transcriptase in CEM-CC cells.; type: functional, cell-based; conditions: Homo sapiens; outline: as §2
CCRF-CEM [22] = experiment: The compound is evaluated for the activity against HIV-1 IIIB, wild - type mutation in reverse transcriptase in CEM-CC cells.; type: functional, cell-based; conditions: Homo sapiens
Outline: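 Resistant-virus panel in CEM-CC cells. Mutant isolates came from in vitro selection under various NNRTIs. More virus (higher MOI) was used than in the primary screening assays. The result is given as EC50 against each RT-mutant or wild-type isolate.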

CCRF-CEM [23] = experiment: The compound is evaluated for the activity against OC (Oxathiin carboxanilide resistant), L100I mutation in reverse transcriptase in CEM-CC cells.; type: functional, cell-based; conditions: Homo sapiens; outline: as §2
CCRF-CEM [24] = experiment: The compound is evaluated for the activity against TSAO/cost (costatolide resistant), K101E mutation in reverse transcriptase in CEM-CC cells.; type: functional, cell-based; conditions: Homo sapiens; outline: as §2
CCRF-CEM [25] = experiment: The compound is evaluated for the activity against calo ( calanolide resistant), T139I mutation in reverse transcriptase in CEM-CC cells.; type: functional, cell-based; conditions: Homo sapiens; outline: as §2
CCRF-CEM [26] = experiment: The compound is evaluated for the activity against cost, Y188H mutation in reverse transcriptase in CEM-CC cells.; type: functional, cell-based; conditions: Homo sapiens; outline: as §2
CCRF-CEM [27] = experiment: The compound is evaluated for the activity against thiazol (thiazolobenzimidazole resistant), T139I mutation in reverse transcriptase in CEM-CC cells.; type: functional, cell-based; conditions: Homo sapiens, in the assay text read “V108I” for “T139I”; outline: as §2
[28] = biological target: Human immunodeficiency virus type 1 integrase (Human immunodeficiency virus 1, UniProt Q7ZJM1); experiment: The compound is evaluated for the inhibitory against HIV -1 integrase. NI indicates no inhibition at 100 uM conc.
Homo sapiens = organism: Homo sapiens; experiment: The compound is evaluated for the inhibitory activity against HIV-1 Ba-L, monocyte-tropic in Mono/Mac cells.; type: functional, cell-based
[29] = biological target: Human immunodeficiency virus 1 nucleocapsid (Human immunodeficiency virus 1, UniProt Q76059); experiment: Inhibition of HIV-1 Nucleocapsid protein p7 (no inhibition at 25 uM)
[30] = The compound is evaluated for the inhibitory activity against HIV-1, clade A in PBMC cells.; type: functional, cell-based, Homo sapiens
[31] = The compound is evaluated for the inhibitory activity against HIV-1, clade B in PBMC cells.; type: functional, cell-based, Homo sapiens
[32] = The compound is evaluated for the inhibitory activity against HIV-1, clade C in PBMC cells.; type: functional, cell-based, Homo sapiens
[33] = The compound is evaluated for the inhibitory activity against HIV-1, clade D in PBMC cells.; type: functional, cell-based, Homo sapiens
[34] = The compound is evaluated for the inhibitory activity against HIV-1, clade E in PBMC cells.; type: functional, cell-based, Homo sapiens
[35] = The compound is evaluated for the inhibitory activity against HIV-1, clade F in PBMC cells.; type: functional, cell-based, Homo sapiens
[36] = biological target: Human immunodeficiency virus type 1 protease (Human immunodeficiency virus 1, UniProt Q72874); experiment: The compound is evaluated for the inhibitory against HIV -1 protease, a 17% inhibition of HIV-1 protease was observed at a concentration of 100 uM
[37] = The compound is evaluated for the inhibitory activity against HIV-1 ROJO, wild-type clinical isolate in PBMC cells.; type: functional, cell-based, Homo sapiens
[38] = The compound is evaluated for the inhibitory activity against HIV-1 TEKI, wild-type clinical isolate in PBMC cells.; type: functional, cell-based, Homo sapiens
CEM-SS [39] = experiment: The compound is evaluated for the activity against HIV-1 NL4-3, Y181C mutation in reverse transcriptase in CEM-SS cells.
[40] = biological target: Human immunodeficiency virus type 1 reverse transcriptase (Human immunodeficiency virus 1, UniProt Q72547); experiment: Inhibitory activity against human immunodeficiency virus (HIV) - 1 reverse transcriptase with rCdG as the template primer
Outline: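 Reactions stopped with ice-cold 10% trichloroacetate, filtered through GF/C membrane, washed with ethanol, radiolabel counted by Cerenkov counting. AZTTP and nevirapine as positive controls; IC50 reported.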

CEM-SS [41] = experiment: Inhibitory concentration for cytopathicity of HIV-1 in CEM-SS cells; type: functional, cell-based; conditions: Homo sapiens; outline: as §1
CEM-SS [42] = experiment: The compound is evaluated for the therapeutic index, which is the CC50 divided by the EC50.; type: functional; outline: as §1

SMILES: COC(=O)c1cc(C(=CCCCCO)c2cc(Cl)c(OC)c(C(=O)OC)c2)cc(Cl)c1OC
CC50 (CCRF-CEM [1]): 10.2 µM | EC50 (CEM-SS [2]): Not Active

SMILES: COC(=O)CCCC=C(c1cc(Cl)c(OC)c(C(=O)OC)c1)c1cc(Cl)c(OC)c(C(=O)OC)c1
EC50 (CCRF-CEM [3]): 10.8 µM | EC50 (CCRF-CEM [4]): 1.08 µM | EC50 (CCRF-CEM [5]): > 50 µM | CC50 (CCRF-CEM [1]): 31.6 µM | EC50 (CEM-SS [6]): 0.9 µM | EC50 (CEM-SS [7]): 0.27 µM | EC50 (CEM-SS [8]): > 50 µM | EC50 (CEM-SS [9]): 0.84 µM | EC50 (CEM-SS [10]): 3.05 µM | EC50 (CEM-SS [11]): > 50 µM | EC50 (CEM-SS [12]): < 0.16 µM | EC50 (CEM-SS [13]): 2.23 µM | EC50 (CEM-SS [14]): 12.7 µM | EC50 (CEM-SS [15]): 12 µM | EC50 (CEM-SS [16]): 50 µM | EC50 (CEM-SS [17]): 10.8 µM | EC50 (CEM-SS [18]): 1.78 µM | EC50 (CEM-SS [19]): 0.16 µM | EC50 (CEM-SS [20]): 0.91 µM | EC50 (CCRF-CEM [21]): 8.08 µM | EC50 (CCRF-CEM [22]): 0.39 µM | EC50 (CCRF-CEM [23]): 0.94 µM | EC50 (CCRF-CEM [24]): 11.9 µM | EC50 (CCRF-CEM [25]): 15 µM | EC50 (CCRF-CEM [26]): > 50 µM | EC50 (CCRF-CEM [27]): > 50 µM | IC50 [28]: No inhibition | EC50 (Homo sapiens): 0.36 µM | IC50 [29]: No inhibition | EC50 [30]: 1.09 µM | EC50 [31]: 0.43 µM | EC50 [32]: 1.04 µM | EC50 [33]: 1.02 µM | EC50 [34]: 0.4 µM | EC50 [35]: 1.7 µM | IC50 [36]: > 100 µM | EC50 [37]: 2.28 µM | EC50 [38]: 2.2 µM | EC50 (CEM-SS [39]): > 50 µM

SMILES: COC(=O)c1cc(C(=CCCOS(C)(=O)=O)c2cc(Cl)c(OC)c(C(=O)OC)c2)cc(Cl)c1OC
CC50 (CCRF-CEM [1]): 6.9 µM | EC50 (CEM-SS [2]): Not Active | IC50 [40]: 96 µM

SMILES: COC(=O)c1cc(C(=CCCO)c2cc(Br)c(OC)c(C(=O)OC)c2)cc(Br)c1OC
CC50 (CCRF-CEM [1]): > 316 µM | EC50 (CEM-SS [41]): 6 µM | IC50 [40]: 31.6 µM | TI (CEM-SS [42]): >52

IC50 [40]: > 100 µM
SMILES: COC(=O)c1cc(C(=CC(=O)O)c2cc(Cl)c(OC)c(C(=O)OC)c2)cc(Cl)c1OC
CC50 (CCRF-CEM [1]): 48 µM | EC50 (CEM-SS [2]): Not Active
